# Assay results from different studies.
# Compare with care: the assays were run in different laboratories.
# Target: Serine/threonine-protein kinase BRSK2 (BRSK2, Homo sapiens, UniProt Q8IWQ3)
# One construct used (Q8IWQ3 1-736): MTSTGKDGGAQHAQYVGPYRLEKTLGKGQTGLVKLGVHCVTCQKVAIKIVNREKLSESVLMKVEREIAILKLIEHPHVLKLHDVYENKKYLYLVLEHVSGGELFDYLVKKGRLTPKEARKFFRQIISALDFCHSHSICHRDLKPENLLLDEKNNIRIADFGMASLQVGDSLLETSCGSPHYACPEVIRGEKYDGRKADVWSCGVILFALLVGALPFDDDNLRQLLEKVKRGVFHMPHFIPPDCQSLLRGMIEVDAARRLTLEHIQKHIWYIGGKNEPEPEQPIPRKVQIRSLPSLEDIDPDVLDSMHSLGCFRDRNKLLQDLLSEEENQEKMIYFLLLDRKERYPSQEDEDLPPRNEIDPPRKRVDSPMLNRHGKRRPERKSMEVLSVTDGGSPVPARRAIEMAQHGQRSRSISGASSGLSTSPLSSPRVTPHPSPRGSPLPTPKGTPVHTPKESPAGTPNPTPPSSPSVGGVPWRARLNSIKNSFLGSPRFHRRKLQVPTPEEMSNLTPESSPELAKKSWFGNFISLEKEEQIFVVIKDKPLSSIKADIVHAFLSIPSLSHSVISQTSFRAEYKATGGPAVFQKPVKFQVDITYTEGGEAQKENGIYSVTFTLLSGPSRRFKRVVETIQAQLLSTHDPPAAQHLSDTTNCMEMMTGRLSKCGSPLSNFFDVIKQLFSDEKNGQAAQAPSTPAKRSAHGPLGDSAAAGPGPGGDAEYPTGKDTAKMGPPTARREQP
Compound,assay,conditions,remaining binding [%]
O=C(Nc1cccnn1)N1CC(C/C=C/c2cncc(Oc3ccc(C(F)(F)F)cn3)n2)C1,"cell-free assay, competition with immobilised ligand",1 µM,100
CN(C)c1nccc(-c2cnc3ncccn23)n1,binding,1 µM,100
CN(C)c1ncnc(-c2ccc3nc(Nc4cc(CN5CCN(C(=O)CC(F)(F)F)CC5)ccn4)[nH]c3c2)c1Cl,"cell-free assay, competition with immobilised ligand",1 µM,100
COc1cnc(Nc2cccc(S(N)(=O)=O)c2)nc1N1CCN(c2ccccc2)CC1,"binding, competition with immobilised ligand",1 µM,100
CN(CCCC(F)(F)F)c1nccc(-c2cnn3ncccc23)n1,binding,1 µM,100
COc1ncc2cc3ccccc3nc2c1C#N,"cell-free assay, competition with immobilised ligand",5 µM,74
c1cncc(-c2cccc(Nc3nccc(NC4CCCCC4)n3)c2)c1,"binding, competition with immobilised ligand",10 µM,99
O=C(Nc1cnc(Oc2ccc(F)cc2)nc1)N1CCc2ncccc2[C@@H]1c1ccc(F)cc1,"cell-free assay, competition with immobilised ligand",1 µM,89
O=C(NCCCN1CCOCC1)c1ccc(Nc2nccc(-c3cc4ccccc4s3)n2)cc1,"binding, competition with immobilised ligand",1 µM,77
Nc1ncc2c(n1)-c1c([nH]c3ccc(C#CC4CC4)cc13)CCCC2,"binding, competition with immobilised ligand",1 µM,93
COc1cc(-c2cn(C3CCc4ccccc4N(CC(F)(F)F)C3=O)nn2)ccc1-n1ccc(C)n1 (stereo not drawn),"cell-free assay, competition with immobilised ligand",1 µM,97
C[C@H]1CCN(c2nccc(-c3cnn4ncccc34)n2)C1,binding,1 µM,96
O=C(NCC1CCOCC1)c1n[nH]cc1NC(=O)c1c(F)cccc1F,"binding, competition with immobilised ligand",1 µM,95
N[C@H]1CCN(c2nccc(-c3cnn4ncccc34)n2)C1,binding,1 µM,100
O=C(NCCCN1CCOCC1)c1ccc(Nc2ncc(Cl)c(-c3ccc(Cl)s3)n2)cc1,"binding, competition with immobilised ligand",1 µM,45
CN(C)c1nccc(-c2cnn3ncccc23)n1,binding,1 µM,84
Cc1cnc(Nc2ccc(C(=O)N3CCC(N4CCCC4)CC3)cc2)nc1-c1cc2ccccc2s1,"binding, competition with immobilised ligand",1 µM,42
O=C(NS(=O)(=O)c1ccc(NCC2CCOCC2)c([N+](=O)[O-])c1)c1ccc(N2CCN(Cc3ccc(C(F)(F)F)cc3-c3ccc(Cl)cc3)CC2)cc1Oc1cnc2[nH]ccc2c1,"cell-free assay, competition with immobilised ligand",1 µM,87
CN(C)c1ncc(F)c(-c2cnn3ncccc23)n1,binding,1 µM,100
FC(F)(F)Oc1cccc(-c2cnc3ccc(-c4ccncc4)nn23)c1,"cell-free assay, competition with immobilised ligand",5 µM,80
NS(=O)(=O)c1cc(NC(=O)Cc2ccccc2)ccc1Oc1cccc(Cl)c1,"cell-free assay, competition with immobilised ligand",1 µM,91
